These results are taken from paper PMC4931879 (The Journal of Pharmacology and Experimental Therapeutics, 2016).

Data set [1] relates to Aβx-42 in H4-APPsw cell cultures. Put plainly: Automated multiplex HTRF assay, Aβx-42 in H4-APPsw cell cultures. Format: cell-based. The method in brief:
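H4-APPsw cultures treated overnight, 1 pM to 50 μM. Aβx-42 and Aβ1-x were read together in an automated HTRF multiplex; the Aβx-42 detection pairing includes monoclonal 4G8. Concentrations came from synthetic-peptide calibration curves (quadratic fit). Seven independent assays; IC50 for Aβx-42 and maximum percent inhibition for Aβ1-x, given with standard deviations.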

Data set [2] concerns Aβ1-42, Aβ1-40, Aβ1-38 and Aβ1-37 in H4-APPsw cell cultures. Format: cell-based. As to conditions: overnight. The gist of the method: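 H4-APPsw cultures incubated overnight with test compound at 0.46 to 333 nM, with 0.1% DMSO vehicle and a γ-secretase inhibitor reference at 1 μM. Aβ1-42, Aβ1-40, Aβ1-38 and Aβ1-37 were measured by Meso Scale 4-plex immunoassay. Concentrations came from on-plate synthetic-peptide calibration curves (quadratic fit), in pM corrected for dilution. Two replicate wells, standard error shown.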

Data set [3] deals with Aβ1-x in H4-APPsw cell cultures. Put plainly: Automated multiplex HTRF assay, Aβ1-x in H4-APPsw cell cultures. As to conditions: read-out: Aβ1-x maximum inhibition, H4-APPsw cell cultures, overnight, at 50 μM; ± standard deviation. Format: cell-based.
The subject of data set [4] is Aβ peptides in H4-APPsw cell cultures. Type of data set: cell-based. Conditions: overnight, 100 nM. The method in brief:
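H4-APPsw cultures incubated overnight with 0.1% DMSO or test compound at 100 nM. Aβ peptides were immunoprecipitated and analysed by MALDI mass spectrometry. Peaks were assigned by expected mass, referenced to an equimolar mix of synthetic peptides including [14N]Aβ1-40.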

Data set [5] relates to CSF Aβ peptides. Put plainly: CSF Aβ peptides in healthy human subjects after a single 900-mg oral dose. Type of data set: in vivo. The method in brief:
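Placebo-controlled, double-blind single-dose panel of 15 healthy young men and women of non-child-bearing potential. Single 900-mg oral dose or placebo, given fasted. CSF collected via indwelling lumbar catheter at −1, 0, 2, 4, 6, 8, 12, 15, 18 and 24 h. Aβ1-42/40/38 measured by Meso Scale 3-plex; Aβ1-37 by 26D6/Aβ1-37-selective polyclonal ELISA; Aβ1-x by 4G8/26D6-HRP ELISA.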

Data set [6] is described as follows: Distribution into rat brain after oral administration. Format: in vivo, rats. As to conditions: 10 mg/kg oral. The method in brief:
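Rats dosed orally at 10 mg/kg in PEG400/Solutol/TPGS (90:5:5 w/w/w). n = 3 per time point, sampled at 1, 4, 8 and 24 h. Jugular blood collected into EDTA and centrifuged at 4°C (1500–2000 × g). Brain blotted, weighed and homogenized in 4 volumes of PBS; cerebellum analysed. Samples stored at −20°C, then LC-MS/MS. Brain-to-plasma ratios per time point and brain/plasma AUC ratio.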

Data set [7] has as its system CSF Aβ peptides. As to the kind of experiment: CSF Aβ peptides in dogs after single oral doses. Type of data set: in vivo, beagle dogs. As to conditions: dog. The gist of the method: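 Male beagles, about 1 year old, 8–11 kg, with indwelling lumbar catheters; CSF sampled while conscious and lightly restrained. Fasted 16 h before dosing, fed 4 h after. Four dogs in a randomized crossover with 1-week washout: oral 2, 5 or 30 mg/kg or vehicle. CSF taken predose and up to 72 h, spun at 1330 × g for 10 min at 4°C. Aβ1-42/40/38/37 measured by Meso Scale 4-plex; the four were also summed.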

Data set [8] can be described thus: Plasma exposure in rats after single intravenous doses. Conditions: rat, intravenous 1, 5, 10 mg/kg. Format: in vivo, Sprague-Dawley rats. The gist of the method:
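Same IV rat study: fasted females, 1, 5 or 10 mg/kg in PEG400/ethanol/Solutol, n = 4 per time point from 10 min to 24 h. Blood taken by cardiac puncture into EDTA for plasma. Plasma deproteinized and extracted with acetonitrile, then analysed by UPLC-MS/MS (C18 column at 60°C); quantitation range 10–5000 nM.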

For the next data set, the system named is brain Aβ peptides. As to the kind of experiment: Brain Aβ peptides in rats after single intravenous doses. Format: in vivo, Sprague-Dawley rats. As to conditions: rat. The method in brief:
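Female Sprague-Dawley rats, 10–12 weeks old, fasted from 16 h before to 4 h after dosing. Given IV 1, 5 or 10 mg/kg or vehicle (PEG400/ethanol/Solutol HS 15, 93:5:2 w/w/w; 1.5 ml/kg) in randomized order. n = 4 per time point, killed by CO2 at 10 min, 30 min, and 1, 3, 7, 12 and 24 h. Brain without cerebellum frozen in liquid nitrogen. Aβ1-42/40/38/37 measured by singleplex ELISAs; Aβ1-x by 4G8/252Q6-HRP ELISA; compared with vehicle.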

In data set [9] the test system is amyloid-β precursor protein C-terminal fragment. Put plainly: APP C-terminal fragment accumulation in rat brain. Format: in vivo, rats. Conditions: 30 mg/kg oral, 8 or 12 hours.
The nature of data set [10]: 14-day daily oral dose safety assessment in rats. Format: in vivo. As to conditions: for AUC at 14 days: rat, in vivo, po, 100 mg/kg. The method in brief: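 Safety study in male and female rats given daily oral doses of 10, 30 or 100 mg/kg for 14 days; plasma AUC determined on day 14.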
Data set [11] deals with Aβ1-42 in H4-APPsw cell cultures. As to the kind of experiment: Aβ1-42 immunoassay. Format: cell-based. Conditions: read-out: Aβ1-42 IC50. The gist of the method: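 Overnight exposure of H4-APPsw cultures, 10 pM to 10 μM. Aβ1-42 and Aβ1-40 were measured in parallel from the same cultures by automated HTRF immunoassays. Concentrations came from synthetic-peptide calibration curves (quadratic fit). Three independent assays; IC50 given with standard deviation.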

The subject of the next data set is Notch1. Put plainly: Cell-based transcriptional reporter assay, Notch1. Conditions: read-out: Notch1 IC50.
The test system of another data set is Aβ1-42. Put plainly: PK/PD across species: Aβ1-42 trough versus plasma exposure. Type of data set: in vivo. Conditions: nonlinear fit of the entire data set: rat, dog, monkey, human. The gist of the method: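 CSF Aβ1-42 trough (lowest level after dosing) plotted against plasma AUC and Cmax. Values were per individual human subject and per dose in individual dogs and monkeys. Rats used group means, with troughs for both brain and CSF, drawn from the IV study plus two further time courses. A nonlinear fit of the pooled data gave the exposure at 50% inhibition.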

A further data set concerns Notch3. Put plainly: Cell-based transcriptional reporter assay, Notch3. As to conditions: read-out: Notch3 IC50.
Data set [12] in a line: Plasma exposure in monkeys after single intravenous doses. As to conditions: monkey, intravenous 5 or 15 mg/kg. Type of data set: in vivo, cynomolgus monkeys. The gist of the method: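 Crossover in four lumbar-catheterized male cynomolgus monkeys given IV 5 or 15 mg/kg or vehicle. Blood drawn at 1, 2, 3, 4, 5 and 30 min and at 1, 2, 4, 7, 10, 24 and 48 h. Samples kept on ice and centrifuged at 2880 × g for 10 min; plasma kept for compound levels.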

In data set [13] the test system is CSF Aβ peptides. Put plainly: CSF Aβ peptides in monkeys after single intravenous doses. Format: in vivo, cynomolgus monkeys. Conditions: monkey.
Data set [14] deals with Aβ1-42 levels in cerebrospinal fluid. As to conditions: clinical trials, even at high doses; ref Galasko et al., 2007; cited from earlier work.
[15] abbreviates: 30 mg/kg oral, 24 hours after dose.
The mark [16] stands for this setting: single intravenous dose 1, 5 or 10 mg/kg.
Where [17] appears, read: intravenous, 12–24 hours after the 30-mg/kg dose (so in the source).

pIC50: −log10 of the molar value.

With `C[C@H](c1ccc(F)cc1CCCC(=O)O)N(c1cc(F)ccc1F)S(=O)(=O)c1ccc(Cl)cc1` [BMS-299897, (R)-4-(2-(1-((4-chloro-N-(2,5-difluorophenyl)phenyl)sulfonamido)ethyl)-5-fluorophenyl)butanoic acid, reference compound], the “Reduction of Aβx-42 versus Aβ1-x in the multiplex assays (relative potency)” value in data set [1] (H4-APPsw cell cultures, overnight, 1 pM to 50 μM) is “approximately equal potency”. Moreover, the “Effect on production of Aβ1-42, Aβ1-40, Aβ1-38 and Aβ1-37” value in data set [2] (1 μM) is reported as “inhibited production of all four Aβ peptides”.
Turning to `CNc1nc(Nc2ccc(-n3cnc(C)n3)c(OC)c2)nc2c1CC[C@H]2c1ccc(F)cc1` [BMS-932481, (S)-7-(4-fluorophenyl)-N2-(3-methoxy-4-(3-methyl-1H-1,2,4-triazol-1-yl)phenyl)-N4-methyl-6,7-dihydro-5H-cyclopenta[d]pyrimidine-2,4-diamine], the inhibition at 50 µM in data set [3] was ≤ 30%. Moreover, in data set [4], the “Aβ1-42 and Aβ1-40 detected by IP-MALDI mass spectroscopy” value is reported as “no Aβ1-42 or Aβ1-40 was detected”. Also, in the data set on CSF Aβ peptides [5], the “CSF Aβ1-37 increase” value is given as “ca. 12 fold” and the “CSF Aβ1-40 change” value is “decrease”. The “CSF Aβ1-42, level relative to predose” value in the data set with CSF Aβ peptides [5] (after 24 hours) was 50 % of predose levels. Further, the “CSF Aβ1-38 increase” value in the data set on CSF Aβ peptides [5] (gradual increase) was “about 2 fold”. For the same compound, the “CSF Aβ1-x transient increase” value in the data set on CSF Aβ peptides [5] (the same increase in the placebo group) is “approximately 40%”. In data set [1] (read-out: Aβx-42 IC50), the pIC50 was 8.26. In data set [6], the Brain penetration entry is “moderate brain penetration”. In the data set with CSF Aβ peptides [7] (30 mg/kg oral), the “CSF Aβ1-37 maximal increase” value was 5 fold. In addition, in the data set on CSF Aβ peptides [7] (setting [15]), the “CSF Aβ1-40 maximum reduction” value is “ca. 65%” and the “CSF Aβ1-42 maximum reduction” value is given as “ca. 65%”. The “Effect on the sum of the four CSF Aβ peptides” value in the data set with CSF Aβ peptides [7] (oral 2, 5 or 30 mg/kg) was “little, if any, effect”. Also, the “Concentrations in blood plasma, dose proportionality” value in data set [8] was “dose-proportional”. Moreover, the “Sum of brain Aβ1-42, Aβ1-40, Aβ1-38 and Aβ1-37 concentrations, change” value in the data set with brain Aβ peptides (intravenous 1, 5 or 10 mg/kg) is on record as “no significant changes”. In the data set on brain Aβ peptides (intravenous, any dose or time point), the “Brain Aβ1-x change” value was “no significant changes”. In the data set with brain Aβ peptides (setting [16]), the “Brain Aβ1-37 maximal increase” value is reported as “ca. 6 fold”, the “Brain Aβ1-38 maximal increase” value is given as “ca. 2 fold”, the “Brain Aβ1-40 maximum reduction relative to vehicle-treated rats” value was “about 75%” and the “Brain Aβ1-42 maximum reduction relative to vehicle-treated rats” value was “about 75%”. Moreover, the “Effect on APP C-terminal fragment accumulation in brain” value in data set [9] is “no effect”. Further, the AUC at 14 days in [10] (female) was found to be 508 µM·h. In data set [10] (male), this compound yielded an AUC at 14 days of 892 µM·h. For the same compound, in data set [10] (rat, 10, 30 or 100 mg/kg daily oral for 14 days, any dose level), the “Histologic changes suggestive of Notch inhibition” value is “no histologic changes suggestive of Notch inhibition”. Besides, the pIC50 in data set [11] was 8.18. Moreover, the “Effect on the overall level of Aβ” value in data set [2] (0.46 to 333 nM) is listed as “little if any effect”. For the same compound, the negative logarithm of the IC50 (pIC50) with Notch1 was ~6.00. The “Plasma AUC at 50% inhibition (Aβ1-42 trough)” value with Aβ1-42 was 11 μM⋅h. Moreover, the pIC50 in the data set on Notch3 is ~6.00.
With `Cc1ncn(-c2ccc3cc2OC/C=C\CNc2nc(nc4c2CC[C@H]4c2ccc(Cl)cc2F)N3)n1` [BMS-986133, (S,Z)-17-(4-chloro-2-fluorophenyl)-34-(3-methyl-1H-1,2,4-triazol-1-yl)-16,17-dihydro-15H-4-oxa-2,9-diaza-1(2,4)-cyclopenta[d]pyrimidina-3(1,3)-benzenacyclononaphan-6-ene], in data set [12], the “Concentrations in blood plasma, dose proportionality” value is reported as “dose-proportional”. Moreover, the “Effect on CSF Aβ1-x or the sum of the four Aβ peptides” value in the data set on CSF Aβ peptides [13] (intravenous 5 or 15 mg/kg) is reported as “little, if any, effect”. Also, in the data set with CSF Aβ peptides [13] (setting [17]), the “CSF Aβ1-40 maximum reduction” value is recorded as “ca. 75%” and the “CSF Aβ1-42 maximum reduction” value is recorded as “ca. 75%”.
In the case of `CC(C(=O)O)c1ccc(-c2ccccc2)c(F)c1` (stereo not drawn) [flurbiprofen], the “Effect on Aβ1-42 levels in cerebrospinal fluid” value in data set [14] was “no effect”.
